Screening results from PubChem BioAssay.
T cruzi repl = T. cruzi replication inhibition; T. cruzi beta-gal in NIH3T3, luminescence, 90 h; inhibition, % (no concentration beside the values); 300,000 tested, 1.4% active; AID 1885;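 active means mean inhibition across valid replicates above about 55%, limit read from the data; inconclusive means mean below that limit but half or more replicates reach it; inactive means mean below it, under half of replicates reach it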;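 further: signal also drops with host cell toxicity which is not excluded here; 0% = plate median of DMSO wells and 100% = zero luminescence signal; higher percent means less beta-gal luminescence so fewer parasites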
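Material: NIH/3T3 host cells with β-galactosidase reporter T. cruzi; Input: 5,000 host fibroblasts per well; Medium: DMEM, 2% fetal bovine serum; Compound: 50 nL DMSO compound solution per well; Schedule: 3 h host attachment, then at least 90 h co-culture; Detection: luminescent β-galactosidase signal after 60 min lysis.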
Beta cell apopt = beta cell apoptosis inhibition. AID 435005. INS-1E cytokine-induced death, ATP luminescence, 48 h; percent of positive-control rescue, neutral wells zero. protection from apoptosis, % (no concentration beside the values). 300,000 tested, 0.8% active;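 active means Every replicate reaches about 75%, or at least half do and their mean reaches it too, limit read from the data; inconclusive means At least half of replicates reach the limit but their mean does not; inactive means Under half of replicates reach the limit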;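 further: 0% = cytokine-treated negative control wells and 100% = positive control rescue; higher means more ATP so stronger rescue from cytokine killing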
CSC inhib = cancer stem cell inhibition | cancer stem cell-like cells viability, luminescence | inhibition, % at 7.5 µM | 300,000 tested, 1.1% active | AID 2717; in the data active means inhibition above about 75%; inconclusive means no clear call, values can overlap the other calls; tested in HMLE shEcad cells
Calb FLC = C. albicans growth modulation with fluconazole. C. albicans CaCi-2 + fluconazole, Alamar Blue growth, 48 h. growth inhibition, % (concentration not given with the values). 300,000 tested, 0.57% active. AID 1979;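 active means growth inhibition above about 58% in most replicates, limit read from the data, passing the limit was not always enough; inconclusive means exactly half the replicates above a set limit; inactive means most replicates below a set limit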;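 further: all wells also contain fluconazole at 8 µg/ml as a sub-toxic cotreatment; 0% = median of DMSO wells and 100% = median of geldanamycin control wells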
TAG inh = triacylglycerol accumulation inhibition. H9c2 cells, Nile Red lipid (TAG) fluorescence; cells loaded with 200 µM oleic acid. inhibition, % at 12.5 µM. 230,000 tested, 0.66% active. AID 651582;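 active means pattern-corrected inhibition of lipid staining of at least 50% with the nuclear-stain viability signal not falling by more than 50%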;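 further: 0% = DMSO wells and 100% = triacsin C control wells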
Bfl-1 A1 inh = inhibitors of the anti-apoptotic protein A1, read as caspase activation; caspase activation, % (no concentration beside the values); MEF A1-2A-BIM cells, Caspase-Glo 3/7 luminescence, 3 h; percent of clofoctol response, vehicle zero; AID 2462; 330,000 tested, 0.066% active;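 active means over half of replicate activation scores above 10%, or exactly half above 10 with the replicate mean above 10; inconclusive means replicate mean below 10 yet half the replicates above 10; inactive means over half of replicates below 10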
An asterisk follows results filed as active; ? = inconclusive; nt = not tested or not shown. Rows were chosen to be rich in hits. Some 3.1% of all compounds tested hit in one or more screens of this group.

SMILES	T cruzi repl	Beta cell apopt	CSC inhib	Calb FLC	TAG inh	Bfl-1 A1 inh
CCn1c(=O)c(CCC(=O)N2CCN(c3ccccn3)CC2)c(C)c2c(C)nn(-c3cccc(C)c3)c21	58.4*	2.2	4.6	12.5	nt	0.5
COc1cc(/C=C(/C#N)C(=O)NCCc2c[nH]c3ccccc23)ccc1OCc1ccccc1F	16.1	36.7	46.8	3.2	nt	9.4*
Cc1cc(C(C)(C)C)ccc1OCCCCN1CCCC1	45.8	20.5	?	-0.4	nt	-0.1
COc1ccc(C2Nc3ccccc3C(=O)N2NC(C)=O)cc1OC (stereo unspecified)	-14.9	4.1	-6.1	3.0	8.9	0.3
O=C(Cc1cccc(NC(=O)C2CCCN(C(=O)C3CCC3)C2)c1)Nc1cccc(C(=O)N2CCOCC2)c1 (stereo unspecified)	nt	nt	nt	nt	12.9	nt
O=C(CNS(=O)(=O)c1ccccc1)OCC(=O)c1c[nH]c2ccccc12	nt	0.4	nt	nt	7.3	0.7
COc1ccc(N2CCN(C(CNS(=O)(=O)c3cccs3)c3cccnc3)CC2)cc1 (stereo unspecified)	42.9	5.2	-8.6	-10.4	nt	0.2
NCCc1c(-c2ccccc2)n(-c2ccccc2)c2ccccc12	63.6*	nt	nt	-0.9	25.4	nt
COCCN(C(=O)COC(=O)CCC1CCCC1)c1c(N)n(Cc2ccccc2)c(=O)[nH]c1=O	0.5	3.1	-14.9	nt	0.6	0.7
Nc1ccc2nc(N3CCOCC3)sc2c1	76.0*	15.0	-4.9	11.7	13.0	-3.9
CC(NC(=O)CN(c1cccc(C(F)(F)F)c1)S(=O)(=O)c1ccc(Cl)c([N+](=O)[O-])c1)c1ccccc1 (stereo unspecified)	5.0	6.5	98.1*	2.6	nt	0.0
COc1ccc(C(=O)CC(Nc2ccc([N+](=O)[O-])cc2)c2ccc(OC)cc2)cc1 (stereo unspecified)	nt	2.9	15.9	-10.0	nt	1.8
CC(C)CN=C(NS(=O)(=O)c1ccccc1)C(Cl)(Cl)Cl	15.1	1.2	146.7*	-2.2	nt	0.9
Cc1ccc(N(CC(=O)Nc2cc(C)cc(C)c2)S(=O)(=O)c2c(C)noc2C)cc1	25.7	102.0*	10.4	15.4	nt	0.6
COc1ccc2c(c1)c(CC(=O)Nc1ccc(C(C)=O)cc1)c(C)n2C(=O)c1ccc(Cl)cc1	35.5	0.9	-16.5	-22.2	nt	-1.2
CCSc1nnc(-c2sc3nnc(-c4ccccc4)c(-c4ccccc4)c3c2N)o1	42.8	18.9	119.9*	4.7	nt	0.1
CC(C)(C)OC(=O)N1CCC(C(=O)Nc2cccc(C(=O)N3CCCCC3)c2)CC1	nt	nt	nt	nt	-16.5	nt
O=[N+]([O-])c1ccc(S(=O)(=O)NCCS(=O)(=O)N2CCN(c3ccccc3)CC2)cc1	56.1*	1.3	-5.7	-3.0	nt	0.9
CCN1CCN(C(CNS(=O)(=O)c2ccc(F)cc2)c2cccnc2)CC1 (stereo unspecified)	21.4	-11.6	0.1	-8.0	17.2	-0.4
Cc1noc(C)c1COc1ccc(C(=O)NCc2cccs2)cc1	nt	16.9	2.1	nt	4.9	1.7
O=C(CN(c1ccc(Br)cc1)S(=O)(=O)c1ccc(Cl)c([N+](=O)[O-])c1)NCCc1ccccc1	75.0*	3.3	22.8	-3.6	29.0	?
COc1ccccc1N1CCN(CC(=O)Nc2cc(F)ccc2C)CC1	-0.1	-7.4	-11.6	22.7	1.7	-0.2
COc1ccccc1/C=N/NC(=O)c1ccccc1Cl	-3.8	-7.4	-4.6	8.5	-9.5	-0.4
Cc1nc(NCC(c2ccccc2)N(C)C)c2c(C)c(C)sc2n1 (stereo unspecified)	51.0	-0.3	27.8	-1.5	nt	-0.1
O=C(O)/C=C/C(=O)c1ccc2c(c1)CCc1ccccc1-2	-19.1	-44.3	55.3	2.6	8.1	0.5
SMILES	T cruzi repl	Beta cell apopt	CSC inhib	Calb FLC	TAG inh	Bfl-1 A1 inh
CCC(C)(CN(C)C)OC(=O)c1ccccc1 (stereo unspecified)	nt	-4.8	-4.3	nt	-7.8	0.4
COc1ccc(NC(=O)c2ccc(COCC(F)(F)F)cc2)cc1OC	-1.5	2.0	2.2	-3.8	-8.9	-0.5
O=C(CSc1ccccc1)NNC(=O)c1ccncc1	nt	nt	nt	nt	-0.8	nt
CCCC(=O)Nc1nnc(S(=O)(=O)N(CC(C)C)c2ccccc2)s1	-1.7	2.7	14.2	1.1	nt	0.2
COc1ccc(-n2ncc(C(C)NS(=O)(=O)c3cc(C)sc3C)c2C)cc1 (stereo unspecified)	nt	nt	nt	nt	3.2	nt
CCn1cc(C(=O)NCc2ccco2)c(=O)c2cc(S(=O)(=O)N3CC(C)CC(C)C3)ccc21 (stereo unspecified)	5.8	26.4	82.7*	19.9	nt	-0.2
Cc1ccc(NC(=O)c2c(C(F)(F)F)nn(C)c2Cl)cc1C	-0.5	-3.8	-0.5	-24.9	nt	1.5
COC(CN(C)C(=O)c1ccc2c(c1)NC(=O)c1ccccc1S2)OC	-4.5	-5.2	-4.6	119.6*	nt	-0.4
COc1ccc(S(=O)(=O)N2CCOCC2)cc1NC(=O)CN1C(=O)NC(C)(C2CC2)C1=O (stereo unspecified)	nt	-3.2	nt	nt	-15.5	-0.7
CCOC(=O)c1cnc(-n2nc(C)cc2C)nc1NNc1cc(-c2ccccc2)nc(C)n1	49.2	nt	nt	-19.2	nt	-0.2
O=C(N/N=C/c1c(O)ccc2ccccc12)c1ccc(Br)o1	40.8	102.5*	156.2*	-4.0	15.8	-0.2
COc1ccc([C@H]2CC(=O)C=C(c3cc(Br)ccc3OC)C2)cc1	nt	3.6	nt	nt	2.9	0.3
N#CC1=C(N)Oc2c(ccc3cccnc23)C1c1ccccc1 (stereo unspecified)	53.0	97.2*	38.6	4.4	77.0	0.4
c1cncc(-c2nc(NCCCN3CCOCC3)c3c4c(sc3n2)CCC4)c1	73.3*	7.7	-20.5	-4.3	1.9	0.8
CNc1nc(N/N=C/c2cc3c(cc2[N+](=O)[O-])OCO3)nc(Nc2ccccc2)n1	71.5*	98.1*	-4.2	11.2	22.3	0.7
O=C(Nc1cccc(-c2cn3cccnc3n2)c1)c1ccco1	68.0*	2.3	-10.7	?	nt	0.5
CN(C)CCN(C(=O)c1ccc(N2C(=O)CCC2=O)cc1)c1nc2cc3c(cc2s1)OCO3	56.7*	0.6	7.8	-5.6	1.6	1.1
Nc1nc(=S)c2ncn([C@@H]3O[C@H](CO)[C@@H](O)[C@H]3O)c2[nH]1	nt	11.6	97.8*	nt	7.8	?
CC(=O)Nc1cc(-c2cccc(C(=O)NCCO)c2)cn2c(-c3ccc(F)c(Cl)c3)cnc12	nt	nt	nt	nt	5.5	nt
CC(=O)NCCc1ccc(C(=O)COC(=O)c2cc(C)oc2C)cc1	nt	5.3	-7.9	nt	-37.7	-1.4
COc1ccc2c(c1)C=C(CN1CCN(Cc3ccccc3C)C(CCO)C1)CO2 (stereo unspecified)	55.3*	-1.2	19.9	-8.3	-8.3	0.3
Cn1c(SCC(=O)N2c3ccccc3Sc3ccccc32)nc2ccccc21	58.8*	3.3	-14.2	?	-14.3	0.2
COc1cc(OC)cc(-c2cc3nc4c(c(N5CCN(c6ncccn6)CC5)n3n2)CCCC4)c1	60.2*	16.2	-5.7	-8.0	nt	-0.3
CCCCCOc1ccc(OC(=O)c2ccncc2)cc1	30.9	10.9	93.2*	0.8	13.3	-1.2
